# Test results reported in ChEMBL document CHEMBL1667761, “3-benzylamino-β-carboline derivatives induce apoptosis through G2/M arrest in human carcinoma cells HeLa S-3” (Eur J Med Chem, 2011).
# Active and inactive are the calls of the source. The rule behind the calls is not given here.
# What was measured:
# [1] = Antitumor activity against human HeLaS3 cells after 24 to 72 hrs by MTT assay; assay type: functional, cell-based, HeLa S3
# Outline: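 HeLa S-3 cells (MEM, 10% FBS, HEPES, NEAA, 2 mM L-glutamine, 5% CO2, 37 °C) seeded at 2 × 10⁴ cells/ml and cultured 3 h before exposure for 24–72 h at 37 °C. MTT (2 mg/ml) added for 4 h at 37 °C, formazan dissolved in DMSO, A540 read. Viability is expressed as % of control. IC50 is the concentration giving 50% growth inhibition, mean ± S.D. of four independent experiments run in triplicate.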
# [2] = tested on: HeLa S3; assay: Induction of apoptosis in human HeLaS3 cells assessed as appearance of fragmented nuclei at 5 times IC50 after 48 hrs by Hoechst staining; assay type: functional, cell-based
# Outline: (§1)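 Stained with Hoechst 33342 (1 µg/ml) for 40 min at 37 °C. Nuclei were examined by confocal laser microscopy, and apoptosis was scored from chromatin condensation and fragmented nuclei.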
# [3] = tested on: HeLa S3; assay: Induction of apoptosis in human HeLaS3 cells assessed as appearance of fragmented nuclei at 10 times IC50 after 48 hrs by Hoechst staining; assay type: functional, cell-based; outline: as §1
# [4] = tested on: HeLa S3; assay: Induction of apoptosis in human HeLaS3 cells assessed as DNA fragmentation after 24 hrs by agarose gel electrophoresis; assay type: functional, cell-based
# Outline: (§2)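 HeLa S-3 cells exposed for 12–48 h, then pellets lysed in 0.6% sarcosine, 20 mM Tris-HCl pH 7.4, 20 mM EDTA. Lysate treated with RNase A for 2 h at 50 °C, then proteinase K overnight at 50 °C. DNA extracted with phenol/chloroform, run on 2% agarose in TAE at 50 V, stained with ethidium bromide, and visualised under UV.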
# [5] = tested on: HeLa S3; assay: Induction of apoptosis in human HeLaS3 cells assessed as DNA fragmentation after 48 hrs by agarose gel electrophoresis; assay type: functional, cell-based; outline: as §2
# [6] = tested on: HeLa S3; assay: Induction of apoptosis in human HeLaS3 cells assessed as cleaved caspase-3 at 5 times IC50 by Western blot method; assay type: functional, cell-based
# Outline: (§3)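 HeLa S-3 cells treated for 24 h at 5-fold the IC50, alongside non-treated controls. Cells lysed in RIPA buffer (pH 8.0) with protease inhibitors and the whole-cell extract separated by SDS-PAGE, then transferred to PVDF. Blots blocked in 5% skim milk/TTBS and probed with anti-cdc2, cdk2 or cleaved caspase-3 antibodies (1:1000). β-actin (1:5000) served as loading control. Detection by HRP secondary antibody and ECL.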
# [7] = Cell cycle arrest in human HeLaS3 cells assessed as accumulation at G1 phase at 5 uM after 24 hrs by flow cytometry; assay type: functional, cell-based; conditions: HeLa S3
# Outline: (§4)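 HeLa S-3 cells exposed for 6, 12 or 24 h. Cells washed twice in ice-cold PBS, fixed in ice-cold 70% ethanol, and resuspended with 0.1 mg/ml RNase. Stained with […] PI and analysed by flow cytometry. Phase distribution (sub-G1, G1, S, G2/M) is reported as percentage of cells. Controls were untreated.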
# [8] = Cell cycle arrest in human HeLaS3 cells assessed as accumulation at S phase at 5 uM after 24 hrs by flow cytometry; assay type: functional, cell-based; conditions: HeLa S3; outline: as §4
# [9] = Cell cycle arrest in human HeLaS3 cells assessed as accumulation at G2/M phase at 5 uM after 24 hrs by flow cytometry; assay type: functional, cell-based; conditions: HeLa S3; outline: as §4
# [10] = Cell cycle arrest in human HeLaS3 cells assessed as accumulation at sub-G1 phase at 5 uM after 12 hrs by flow cytometry; assay type: functional, cell-based; conditions: HeLa S3; outline: as §4
# [11] = Cell cycle arrest in human HeLaS3 cells assessed as accumulation at G1 phase at 5 uM after 12 hrs by flow cytometry; assay type: functional, cell-based; conditions: HeLa S3; outline: as §4
# [12] = Cell cycle arrest in human HeLaS3 cells assessed as accumulation at S phase at 5 uM after 12 hrs by flow cytometry; assay type: functional, cell-based; conditions: HeLa S3; outline: as §4
# [13] = Cell cycle arrest in human HeLaS3 cells assessed as accumulation at G2/M phase at 5 uM after 12 hrs by flow cytometry; assay type: functional, cell-based; conditions: HeLa S3; outline: as §4
# [14] = Cell cycle arrest in human HeLaS3 cells assessed as accumulation at sub-G1 phase at 5 uM after 6 hrs by flow cytometry; assay type: functional, cell-based; conditions: HeLa S3; outline: as §4
# [15] = Cell cycle arrest in human HeLaS3 cells assessed as accumulation at G1 phase at 5 uM after 6 hrs by flow cytometry; assay type: functional, cell-based; conditions: HeLa S3; outline: as §4
# [16] = Cell cycle arrest in human HeLaS3 cells assessed as accumulation at S phase at 5 uM after 6 hrs by flow cytometry; assay type: functional, cell-based; conditions: HeLa S3; outline: as §4
# [17] = Cell cycle arrest in human HeLaS3 cells assessed as accumulation at G2/M phase at 5 uM after 6 hrs by flow cytometry; assay type: functional, cell-based; conditions: HeLa S3; outline: as §4
# [18] = Cell cycle arrest in human HeLaS3 cells assessed as accumulation at sub-G1 phase at 1 uM after 24 hrs by flow cytometry; assay type: functional, cell-based; conditions: HeLa S3; outline: as §4
# [19] = Cell cycle arrest in human HeLaS3 cells assessed as accumulation at G1 phase at 1 uM after 24 hrs by flow cytometry; assay type: functional, cell-based; conditions: HeLa S3; outline: as §4
# [20] = Cell cycle arrest in human HeLaS3 cells assessed as accumulation at S phase at 1 uM after 24 hrs by flow cytometry; assay type: functional, cell-based; conditions: HeLa S3; outline: as §4
# [21] = Cell cycle arrest in human HeLaS3 cells assessed as accumulation at G2/M phase at 1 uM after 24 hrs by flow cytometry; assay type: functional, cell-based; conditions: HeLa S3; outline: as §4
# [22] = Cell cycle arrest in human HeLaS3 cells assessed as accumulation at sub-G1 phase at 1 uM after 12 hrs by flow cytometry; assay type: functional, cell-based; conditions: HeLa S3; outline: as §4
# [23] = Cell cycle arrest in human HeLaS3 cells assessed as accumulation at G1 phase at 1 uM after 12 hrs by flow cytometry; assay type: functional, cell-based; conditions: HeLa S3; outline: as §4
# [24] = Cell cycle arrest in human HeLaS3 cells assessed as accumulation at S phase at 1 uM after 12 hrs by flow cytometry; assay type: functional, cell-based; conditions: HeLa S3; outline: as §4
# [25] = Cell cycle arrest in human HeLaS3 cells assessed as accumulation at G2/M phase at 1 uM after 12 hrs by flow cytometry; assay type: functional, cell-based; conditions: HeLa S3; outline: as §4
# [26] = Cell cycle arrest in human HeLaS3 cells assessed as accumulation at sub-G1 phase at 1 uM after 6 hrs by flow cytometry; assay type: functional, cell-based; conditions: HeLa S3; outline: as §4
# [27] = Cell cycle arrest in human HeLaS3 cells assessed as accumulation at G1 phase at 1 uM after 6 hrs by flow cytometry; assay type: functional, cell-based; conditions: HeLa S3; outline: as §4
# [28] = Cell cycle arrest in human HeLaS3 cells assessed as accumulation at S phase at 1 uM after 6 hrs by flow cytometry; assay type: functional, cell-based; conditions: HeLa S3; outline: as §4
# [29] = Cell cycle arrest in human HeLaS3 cells assessed as accumulation at G2/M phase at 1 uM after 6 hrs by flow cytometry; assay type: functional, cell-based; conditions: HeLa S3; outline: as §4
# [30] = Cell cycle arrest in human HeLaS3 cells assessed as increase in cdc2 protein level at 5 times IC50 by Western blot method; assay type: functional, cell-based; conditions: HeLa S3; outline: as §3
# [31] = Cell cycle arrest in human HeLaS3 cells assessed as effect on cdk2 protein level at 5 times IC50 by Western blot method; assay type: functional, cell-based; conditions: HeLa S3; outline: as §3
# [32] = Cell cycle arrest in human HeLaS3 cells assessed as accumulation at sub-G1 phase at 5 uM after 24 hrs by flow cytometry; assay type: functional, cell-based; conditions: HeLa S3; outline: as §4
compound,measurement,setting,value
COC(=O)c1cccc(CNc2cc3c(cn2)[nH]c2ccccc23)c1,IC50,"[1]; Homo sapiens, HeLa S3",17 µM
C[n+]1cc2[nH]c3ccccc3c2cc1NCc1ccccc1 [listing 1 of 2 here],Activity,[2],Active
same,Activity,[3],Active
same,Activity,[4],inactive
same,Activity,[5],Active
same,Activity,[6],Active
same,Activity,[7],4.4%
same,Activity,[8],3.6%
same,Activity,[9],82.3%
same,Activity,[10],3.2%
same,Activity,[11],6.1%
same,Activity,[12],10%
same,Activity,[13],78.5%
same,Activity,[14],2.8%
same,Activity,[15],29.7%
same,Activity,[16],13.8%
same,Activity,[17],50.5%
same,Activity,[18],34.6%
same,Activity,[19],38.4%
same,Activity,[20],13.6%
same,Activity,[21],13.8%
same,Activity,[22],10.3%
same,Activity,[23],7.8%
same,Activity,[24],8.7%
same,Activity,[25],73.5%
same,Activity,[26],4.7%
same,Activity,[27],31.5%
same,Activity,[28],21.9%
same,Activity,[29],46.1%
same,Activity,[30],Active
same,Activity,[31],inactive
same,Activity,[32],6.9%
Oc1cccc(CNc2cc3c(cn2)[nH]c2ccccc23)c1,Activity,[2],Active
same,Activity,[3],Active
same,Activity,[4],Active
same,Activity,[6],Active
same,Activity,[7],15.8%
same,Activity,[8],6.8%
same,Activity,[9],53.3%
same,Activity,[10],5.9%
same,Activity,[11],7.2%
same,Activity,[12],8.9%
same,Activity,[13],76.7%
same,Activity,[14],3.5%
same,Activity,[15],27.3%
same,Activity,[16],14.1%
same,Activity,[17],52.9%
same,Activity,[18],7.5%
same,Activity,[19],58.5%
same,Activity,[20],17.4%
same,Activity,[21],17.1%
same,Activity,[22],9.5%
same,Activity,[23],48.8%
same,Activity,[24],10.7%
same,Activity,[25],31.3%
same,Activity,[26],8.2%
same,Activity,[27],36.2%
same,Activity,[28],20%
same,Activity,[29],36.3%
same,Activity,[30],Active
same,Activity,[31],inactive
same,Activity,[32],21.3%
same,IC50,"[1]; Homo sapiens, HeLa S3",0.92 µM
CCNc1cc2c3ccccc3nc-2c[nH]1,IC50,"[1]; Homo sapiens, HeLa S3",19 µM
CC(C)(C)OC(=O)NCCOc1cccc(CNc2cc3c(cn2)[nH]c2ccccc23)c1,IC50,"[1]; Homo sapiens, HeLa S3",16 µM
C[n+]1cc2[nH]c3ccccc3c2cc1NCc1ccccc1 [listing 2 of 2 here],IC50,[1]; hela s3,0.54 µM
c1ccc2c(c1)[nH]c1cnccc12 [NORHARMANE],IC50,"[1]; Homo sapiens, HeLa S3",> 100 µM
CC(C)(C)CNc1cc2c(cn1)[nH]c1ccccc12,IC50,"[1]; Homo sapiens, HeLa S3",17 µM
CNc1cc2c(cn1)[nH]c1ccccc12,IC50,"[1]; Homo sapiens, HeLa S3",101 µM
